Measurements taken from ChEMBL document CHEMBL4145696 (J Med Chem, 2018).
The source made the active and inactive calls. The rule behind the calls is not given here.

Assays:
A-375 [1] = experiment: Antitumor activity against human A375 cells xenografted in mouse assessed as inhibition of tumor growth at 15 mg/kg, ip dosed every other day for 2 weeks relative to untreated control; assay type: functional; conditions: A-375, ip, 336 h, read-out: TGI
Summary of the method: (§1)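 Nude mice (6–8 weeks) implanted s.c. in dorsal flank with 2.5×10^6 log-phase A375 cells in serum-free, phenol red-free medium mixed with Matrigel. At ~100 mm³ tumours, randomized (n = 8); i.p. 100 μL every other day for 2 weeks in PEG300:PBS 1:1, vehicle control.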

A-375 [2] = experiment: Antitumor activity against human A375 cells xenografted in mouse assessed as reduction in tumor volume at 15 mg/kg, ip dosed every other day for 2 weeks; assay type: functional, organism-based; summary of the method: as §1
[3] = Cytotoxicity in human PC3-TxR cells assessed as reduction in cell viability incubated for 72 hrs by MTS assay; assay type: functional, cell-based
A-375 [4] = experiment: Antitumor activity against human A375 cells xenografted in mouse assessed as inhibition of tumor growth at 30 mg/kg, ip dosed every other day for 2 weeks relative to untreated control; assay type: functional; conditions: A-375, ip, 336 h, read-out: TGI; summary of the method: as §1
[5] = Resistance index, ratio of IC50 for cytotoxicity in human DU145-TxR cells to IC50 for cytotoxicity in human DU145 cells; assay type: functional
Summary of the method: (§2)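 Prostate lines cultured in RPMI 1640 with 10% FBS at 37 °C and 5% CO2: parental PC-3 with paclitaxel-resistant PC-3/TxR, and parental DU-145 with docetaxel-resistant DU-145/TxR. Cells seeded at 1,800–3,500/well and left overnight, then exposed 72 h to 10 concentrations (0.03 nM–1 μM) or DMSO vehicle, in quadruplicate. MTS read at 490 nm; IC50s by nonlinear regression; index = resistant IC50/parental IC50.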

[6] = Half life in human liver microsomes in presence of NADPH regeneration system
A-375 [7] = experiment: Cytotoxicity in human A375 cells assessed as reduction in cell viability incubated for 72 hrs by MTS assay; assay type: functional, cell-based; conditions: A-375, 72 h
Mus musculus [8] = experiment: Toxicity in human A375 cells xenografted mouse assessed as effect on body weight at 15 mg/kg, ip dosed every other day for 2 weeks relative to untreated control; assay type: organism-based; conditions: in vivo, 336 h
[9] = Half life in mouse liver microsomes in presence of NADPH regeneration system
A-375 [10] = experiment: Antitumor activity against human A375 cells xenografted in mouse assessed as reduction in tumor weight at 30 mg/kg, ip dosed every other day for 2 weeks; assay type: functional, organism-based; summary of the method: as §1
DU-145 = experiment: Cytotoxicity in human DU145 cells assessed as reduction in cell viability incubated for 72 hrs by MTS assay; assay type: functional, cell-based; conditions: DU-145, 72 h
Summary of the method: (§3)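 Prostate lines (parental PC-3 and DU-145, with paclitaxel- or docetaxel-resistant TxR sublines) grown in RPMI 1640 with 10% FBS and antibiotic/antimycotic at 37 °C, 5% CO2. Seeded at 1,800–3,500 cells/well overnight, then dosed at 10 concentrations, 0.03 nM–1 μM, plus DMSO vehicle, for 72 h, quadruplicate. MTS read at 490 nm; IC50 by nonlinear regression.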

[11] = Intrinsic clearance in mouse liver microsomes in presence of NADPH regeneration system
PC-3 = experiment: Cytotoxicity in human PC3 cells assessed as reduction in cell viability incubated for 72 hrs by MTS assay; assay type: functional, cell-based; conditions: PC-3, 72 h
[12] = Cytotoxicity in human DU145-TxR cells assessed as reduction in cell viability incubated for 72 hrs by MTS assay; assay type: functional, cell-based; summary of the method: as §3
M14 = experiment: Cytotoxicity in human M14 cells assessed as reduction in cell viability incubated for 72 hrs by MTS assay; assay type: functional, cell-based; conditions: M14, 72 h
RPMI-7951 = experiment: Cytotoxicity in human RPMI7951 cells assessed as reduction in cell viability incubated for 72 hrs by MTS assay; assay type: functional, cell-based; conditions: RPMI-7951, 72 h
Bos taurus = species: Bos taurus; experiment: Inhibition of bovine brain tubulin polymerization at 10 uM measured every 1 min for 20 mins by spectrophotometry
[13] = Intrinsic clearance in human liver microsomes in presence of NADPH regeneration system
Mus musculus [14] = experiment: Toxicity in human A375 cells xenografted mouse assessed as effect on body weight at 30 mg/kg, ip dosed every other day for 2 weeks relative to untreated control; assay type: organism-based; conditions: in vivo, 336 h
[15] = Half life in rat liver microsomes in presence of NADPH regeneration system
A-375 [16] = experiment: Antitumor activity against human A375 cells xenografted in mouse assessed as reduction in tumor volume at 30 mg/kg, ip dosed every other day for 2 weeks; assay type: functional, organism-based; summary of the method: as §1
[17] = Resistance index, ratio of IC50 for cytotoxicity in human PC3-TxR cells to IC50 for cytotoxicity in human PC3 cells; assay type: functional; summary of the method: as §2
[18] = Intrinsic clearance in rat liver microsomes in presence of NADPH regeneration system
Homo sapiens = species: Homo sapiens; experiment: Cytotoxicity in human DU145-TxR cells assessed as reduction in cell viability up to 1 uM incubated for 72 hrs by MTS assay; assay type: functional, cell-based; summary of the method: as §3
A-375 [19] = experiment: Antitumor activity against human A375 cells xenografted in mouse assessed as reduction in tumor weight at 15 mg/kg, ip dosed every other day for 2 weeks; assay type: functional; set-up: scale not given: the % may be the effect or the level left; summary of the method: as §1

Row | Compound | t1/2 [6] [h] | IC50 (A-375 [7]) [nM] | t1/2 [9] [h] | CLint scaled ([11]; liver microsomes) [mL/min/kg] | IC50 (M14) [nM] | IC50 (RPMI-7951) [nM] | CLint scaled ([13]; liver microsomes) [mL/min/kg] | t1/2 [15] [h] | CLint scaled ([18]; liver microsomes) [mL/min/kg] | other results
1 | COc1cc(C(=O)c2c[nH]c(-c3c[nH]c4ccccc34)n2)cc2c1OC=CO2 | 2.69 | 1.1 | 1.42 | 40.3 | 1.2 | 3.3 | 7.7 | 3.57 | 13.1 | inhibition in vivo at 15 mg/kg (A-375 [1]): 54.8%; Activity (A-375 [2]): Active; IC50 [3]: 7.6 nM; inhibition in vivo at 30 mg/kg (A-375 [4]): 73.9%; Ratio IC50 [5]: 1.9; Activity (Mus musculus [8]): Non-Toxic; Activity (A-375 [10]): Active; IC50 (DU-145): 42.2 nM; IC50 (PC-3): 15.2 nM; IC50 [12]: 81.5 nM; inhibition (Bos taurus): Active; Activity (Mus musculus [14]): Non-Toxic; Activity (A-375 [16]): Active; Ratio IC50 [17]: 0.5
2 | O=C(c1ccc2c(c1)OCCO2)c1c[nH]c(-c2c[nH]c3ccccc23)n1 | 3.5 | 159 | 0.37 | 154 | 119 | 214 | 5.95 | 0.85 | 54.9 | –
3 | COc1cc(C(=O)c2c[nH]c(-c3c[nH]c4ccccc34)n2)cc2c1OCCCO2 | – | 32.2 | – | – | 38.2 | 47.7 | – | – | – | –
4 | COc1cc(C(=O)c2c[nH]c(-c3c[nH]c4ccccc34)n2)cc2c1OCO2 | 1.28 | 3.5 | 0.82 | – | 5.6 | – | – | 0.18 | – | CLint scaled ([11]; microsomes): 69.6 mL/min/kg; CLint scaled ([13]; microsomes): 16.3 mL/min/kg; CLint scaled ([18]; microsomes): 253 mL/min/kg
5 | COc1cc(C(=O)c2c[nH]c(-c3c[nH]c4ccccc34)n2)cc2c1OCCO2 | 2.13 | 21 | 2.03 | 28.2 | 11.3 | 29.2 | 9.76 | 0.9 | 51.9 | –
6 | COc1cc(C(=O)c2c[nH]c(-c3c[nH]c4cccc(C)c34)n2)cc2c1OC=CO2 | – | – | – | – | 6.1 | 8.8 | – | – | – | –
7 | CC(=O)O[C@H]1C(=O)[C@@]2(C)[C@H]([C@H](OC(=O)c3ccccc3)[C@]3(O)C[C@H](OC(=O)[C@H](O)[C@@H](NC(=O)c4ccccc4)c4ccccc4)C(C)=C1C3(C)C)[C@]1(OC(C)=O)CO[C@@H]1C[C@@H]2O [PACLITAXEL] | – | – | – | – | – | – | – | – | – | inhibition in vivo at 15 mg/kg (A-375 [1]): 70.7%; Activity (A-375 [2]): Active; Activity (Homo sapiens): inactive; IC50 (DU-145): 1.5 nM; Activity (A-375 [19]): 62.3%
8 | COc1cc(C(=O)c2c[nH]c(-c3cccc4[nH]ccc34)n2)cc2c1OC=CO2 | – | 17.1 | – | – | 13.8 | 34.8 | – | – | – | –
9 | O=C(c1ccc2c(c1)OCO2)c1c[nH]c(-c2c[nH]c3ccccc23)n1 | 3.77 | 191 | 2.28 | 25.1 | 155 | 236 | 5.5 | 2.55 | 18.3 | –
